The target in assay [1] is T1, von Hippel-Lindau disease tumor suppressor/Mitogen-activated protein kinase kinase kinase 11 (Homo sapiens, UniProt Q16584+P40337). The assay can be described thus: PROTAC activity at VHL/DOX-inducible MLK3 (unknown origin) overexpressed in human A-375 cells assessed as protein degradation at 0.1 uM incubated for 24 hrs by immunoblot analysis. The format is cell-based. In short, it runs like this: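 A375 cells with DOX-inducible MLK3 were seeded at 100 000/well and induced with 1 μg/mL DOX for 24 h. Eight VHL-based PROTACs were then tested at 0.1–5 μM for 24 h, with DMSO as control. MLK3 was detected by ECL immunoblot of RIPA lysates, normalised to GAPDH or β-actin.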
Target sequence in this assay (P40337 whole entry, looked up): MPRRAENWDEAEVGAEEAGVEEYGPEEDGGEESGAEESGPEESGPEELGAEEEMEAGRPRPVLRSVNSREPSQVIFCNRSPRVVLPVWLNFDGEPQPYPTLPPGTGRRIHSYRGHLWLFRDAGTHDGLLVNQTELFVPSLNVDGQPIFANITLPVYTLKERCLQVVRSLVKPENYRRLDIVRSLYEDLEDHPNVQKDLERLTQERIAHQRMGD
Target sequence in this assay (Q16584 whole entry, looked up): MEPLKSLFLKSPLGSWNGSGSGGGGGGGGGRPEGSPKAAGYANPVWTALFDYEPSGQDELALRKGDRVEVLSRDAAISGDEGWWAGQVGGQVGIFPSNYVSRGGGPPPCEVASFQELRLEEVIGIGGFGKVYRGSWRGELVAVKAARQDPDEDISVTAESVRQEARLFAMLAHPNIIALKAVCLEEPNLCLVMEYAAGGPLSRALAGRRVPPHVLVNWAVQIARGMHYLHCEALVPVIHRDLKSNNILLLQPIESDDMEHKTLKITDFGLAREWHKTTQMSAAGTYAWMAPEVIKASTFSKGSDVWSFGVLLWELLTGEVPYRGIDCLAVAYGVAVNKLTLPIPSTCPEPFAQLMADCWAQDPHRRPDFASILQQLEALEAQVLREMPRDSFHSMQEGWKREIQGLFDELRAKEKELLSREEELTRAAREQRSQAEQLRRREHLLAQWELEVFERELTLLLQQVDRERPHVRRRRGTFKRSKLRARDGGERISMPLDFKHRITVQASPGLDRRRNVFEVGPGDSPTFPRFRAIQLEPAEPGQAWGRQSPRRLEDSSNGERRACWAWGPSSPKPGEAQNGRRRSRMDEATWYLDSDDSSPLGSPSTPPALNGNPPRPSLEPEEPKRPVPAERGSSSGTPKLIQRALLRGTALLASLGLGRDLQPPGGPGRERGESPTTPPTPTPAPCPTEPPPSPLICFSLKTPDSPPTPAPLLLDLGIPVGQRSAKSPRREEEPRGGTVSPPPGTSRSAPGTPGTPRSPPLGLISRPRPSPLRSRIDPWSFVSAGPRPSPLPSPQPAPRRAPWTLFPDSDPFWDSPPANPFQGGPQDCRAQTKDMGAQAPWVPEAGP
(A western blot detects proteins with antibodies after separation by electrophoresis.)

The target in assay [2] is T1, von Hippel-Lindau disease tumor suppressor/Mitogen-activated protein kinase kinase kinase 11. Description: PROTAC activity at VHL/DOX-inducible MLK3 (unknown origin) overexpressed in human HCC1806 cells assessed as protein degradation at 0.5 uM measured after 2 hrs by immunoblot analysis relative to control. Format: cell-based. A digest of the protocol:
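HCC1806 cells with DOX-inducible MLK3 were induced with 1 μg/mL DOX for 24 h, then treated at 0.5 μM for times from 2 to 24 h, with DMSO as control. MLK3 was measured by immunoblot of RIPA lysates with ECL detection.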
Target sequence in this assay (P40337 whole entry, looked up): as the sequence (P40337 whole entry, looked up) above
Target sequence in this assay (Q16584 whole entry, looked up): as the sequence (Q16584 whole entry, looked up) above

Assay [3] shares this target. The assay can be described thus: PROTAC activity at VHL/DOX-inducible MLK3 (unknown origin) overexpressed in carfilzomib-treated human HCC1806 cells assessed as protein degradation at 0.25 to 1 uM measured after 7 hrs by immunoblot analysis. Format: cell-based. The note with it: dose 0.25-1 µM. In short, it runs like this: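 HCC1806 cells with DOX-inducible MLK3 were induced with 1 μg/mL DOX for 24 h. They were pretreated with 1 μM carfilzomib (proteasome inhibitor) for 1 h, then with PROTAC at 0.25–1 μM for 7 h, with DMSO as control. MLK3 was assessed by ECL immunoblot.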
Target sequence in this assay (P40337 whole entry, looked up): as the sequence (P40337 whole entry, looked up) above
Target sequence in this assay (Q16584 whole entry, looked up): as the sequence (Q16584 whole entry, looked up) above

Assay [4] concerns the target T2, von Hippel-Lindau disease tumor suppressor/Mitogen-activated protein kinase kinase kinase 9 (Homo sapiens) (UniProt P80192+P40337). The assay can be described thus: PROTAC activity at VHL/DOX-inducible MLK1 (unknown origin) overexpressed in human A-375 cells assessed as protein degradation at 0.1 to 5 uM incubated for 24 hrs by immunoblot analysis. The note with it: dose 0.1-5 µM. Format: cell-based. A digest of the protocol:
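A375 cells carried lentiviral DOX-inducible MLK1, MLK2 or MLK4 and were grown in RPMI-1640 with 10% FBS. Cells were seeded at 100 000/well and induced with 1 μg/mL DOX. After 24 h they were treated at 0.1–5 μM for 24 h, with DMSO as control. Levels were read by ECL immunoblot of RIPA lysates, with GAPDH or β-actin loading control.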

Assay [5] has as its target T1, von Hippel-Lindau disease tumor suppressor/Mitogen-activated protein kinase kinase kinase 11. Description: PROTAC activity at VHL/DOX-inducible MLK3 (unknown origin) overexpressed in human HCC1806 cells assessed as protein degradation at 0.5 uM measured after 24 hrs by shotgun proteomic analysis. The format is cell-based. A digest of the protocol: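 HCC1806 cells with DOX-inducible MLK3 were seeded at 150 000/well and induced with DOX for 24 h, then treated with 0.5 μM PROTAC or DMSO for 24 h. Total lysates were chloroform/methanol precipitated, reduced and alkylated with TCEP/CAA, and trypsin-digested at 37 °C overnight. Shotgun LC-MS/MS followed, with log2 fold change and t-test p-values (n = 3).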
Target sequence in this assay (P40337 whole entry, looked up): as the sequence (P40337 whole entry, looked up) above
Target sequence in this assay (Q16584 whole entry, looked up): as the sequence (Q16584 whole entry, looked up) above

Assay [6] has the same target. Description: PROTAC activity at VHL/MLK3 in human MDA-MB-468 cells assessed as half life of protein degradation at 1 uM by Western blot analysis. Format: cell-based. In short, it runs like this:
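Endogenous MLK3: cells seeded at 100 000/well, treated next day with 1 μM PROTAC for 4–48 h, DMSO control; immunoblot with GAPDH or β-actin loading control. Remaining MLK3 quantified over time and t1/2 derived.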
Target sequence in this assay (P40337 whole entry, looked up): as the sequence (P40337 whole entry, looked up) above
Target sequence in this assay (Q16584 whole entry, looked up): as the sequence (Q16584 whole entry, looked up) above

Assay [7] has the same target. Description: PROTAC activity at VHL/MLK3 in human MCF7 cells assessed as protein degradation measured after 24 hrs by Western blot analysis. The format is cell-based. A digest of the protocol:
(§1)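 Endogenous MLK3: cells seeded at 100 000/well, treated next day for 24 h with PROTAC at 0.1–5 μM, DMSO control; immunoblot with GAPDH or β-actin loading control. Remaining MLK3 percentage plotted against concentration to derive DC50 and Dmax.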
Target sequence in this assay (Q16584 whole entry): as the sequence (Q16584 whole entry, looked up) above
Target sequence in this assay (P40337 whole entry): as the sequence (P40337 whole entry, looked up) above

For assay [8] the target is unchanged. Description: PROTAC activity at VHL/MLK3 in human MDA-MB-468 cells assessed as protein degradation at 0.1 to 5 uM measured after 24 hrs by Western blot analysis relative to control. Format: cell-based. The note with it: dose 0.1-5 µM. A digest of the protocol:
as §1
Target sequence in this assay (P40337 whole entry, looked up): as above
Target sequence in this assay (Q16584 whole entry, looked up): as the sequence (Q16584 whole entry, looked up) above

For assay [9] the target is unchanged. Description: PROTAC activity at VHL/MLK3 in human MCF7 cells assessed as protein degradation at 1 uM measured after 24 hrs by immunoblot analysis. Format: cell-based. A digest of the protocol:
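MCF-7 and MDA-MB-468 cells were treated for 24 h across 0.1–5 μM, with DMSO as control. MLK3 was immunoblotted and quantified as percent remaining versus concentration, from which DC50 and Dmax were derived.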

Assay [10] addresses T2, von Hippel-Lindau disease tumor suppressor/Mitogen-activated protein kinase kinase kinase 9 (Homo sapiens). The assay can be described thus: PROTAC activity at VHL/MLK1 in human MCF7 cells assessed as protein degradation at 1 uM incubated for 24 hrs by immunoblot analysis. The format is cell-based. In short, it runs like this:
(§2)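 Endogenous MLK1, MLK2 or MLK4 levels in MCF-7 and MDA-MB-468 cells. Cells were grown in high-glucose DMEM with 10% FBS, seeded at 100 000 cells/well and treated the next day for 24 h, with DMSO as control. Lysis was in RIPA with protease inhibitor, followed by 10% SDS-PAGE, nitrocellulose transfer and ECL immunoblot with GAPDH or β-actin as loading control.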

The target of assay [11] is T3, von Hippel-Lindau disease tumor suppressor/Mitogen-activated protein kinase kinase kinase 21 (Homo sapiens) (UniProt P40337+Q5TCX8). The assay can be described thus: PROTAC activity at VHL/MLK4 in human MCF7 cells assessed as protein degradation at 1 uM incubated for 24 hrs by immunoblot analysis. Format: cell-based. A digest of the protocol:
as §2

Assay [12] addresses T2, von Hippel-Lindau disease tumor suppressor/Mitogen-activated protein kinase kinase kinase 9 (Homo sapiens). The assay can be described thus: PROTAC activity at IAP/MLK1 in human MDA-MB-468 cells assessed as protein degradation at 1 uM incubated for 24 hrs by immunoblot analysis. Format: cell-based. In short, it runs like this:
as §2

The target of assay [13] is T3, von Hippel-Lindau disease tumor suppressor/Mitogen-activated protein kinase kinase kinase 21 (Homo sapiens). Description: PROTAC activity at IAP/MLK4 in human MDA-MB-468 cells assessed as protein degradation at 1 uM incubated for 24 hrs by immunoblot analysis. The format is cell-based. A digest of the protocol:
as §2

Assay [14] relates to MDA-MB-468. Description: Growth inhibition of human MDA-MB-468 cell spheroids in hydrogel at 1 uM incubated for 10 days. Format: functional, cell-based. The note with it: time 10.0 day. A digest of the protocol:
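4000 cells plated on top of hydrogels and grown 10 days with 1 μM PROTAC or DMSO; spheroid formation and size scored.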

A further assay concerns MCF7. Description: Growth inhibition of human MCF7 cell spheroids in low-attachment surface at 1 uM incubated for 10 days. Format: functional, cell-based. The note with it: time 10.0 day. A digest of the protocol: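 Cells grown 10 days in low-attachment surface plates in medium containing 1 μM PROTAC or DMSO; spheroid growth assessed.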
Assay [15] concerns MDA-MB-468. The assay can be described thus: Induction of cell cycle arrest at G2/M phase in human MDA-MB-468 cells at 1 uM measured after 48 hrs by PI staining based flow cytometry. Format: functional. In short, it runs like this: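 Cells seeded at 50 000/well, exposed to 1 μM PROTAC or DMSO for 48 h, trypsinized, fixed in ice-cold methanol and held at –20 °C; next day stained with PI/RNase solution and read by flow cytometry. Two independent experiments.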
(In general: A flow cytometer gives signals particle by particle.)

The subject of assay [16] is MDA-MB-468. Description: Induction of apoptosis in human MDA-MB-468 cells at 1 uM measured after 48 hrs by Annexin V-FITC/PI staining based flow cytometry. The format is functional, cell-based. A digest of the protocol:
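Cells seeded at 50 000/well, treated 48 h with 1 μM PROTAC or DMSO; cells plus supernatant stained with Alexa Fluor488 Annexin V for 30 min at room temperature in the dark, PI added 5 min before flow cytometry. At least three repeats.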

Active and inactive are the calls of the source. No cut-off for these calls is given here.

T2 sequence (P40337 whole entry, looked up): as the sequence (P40337 whole entry, looked up) above
T2 sequence (P80192 whole entry, looked up): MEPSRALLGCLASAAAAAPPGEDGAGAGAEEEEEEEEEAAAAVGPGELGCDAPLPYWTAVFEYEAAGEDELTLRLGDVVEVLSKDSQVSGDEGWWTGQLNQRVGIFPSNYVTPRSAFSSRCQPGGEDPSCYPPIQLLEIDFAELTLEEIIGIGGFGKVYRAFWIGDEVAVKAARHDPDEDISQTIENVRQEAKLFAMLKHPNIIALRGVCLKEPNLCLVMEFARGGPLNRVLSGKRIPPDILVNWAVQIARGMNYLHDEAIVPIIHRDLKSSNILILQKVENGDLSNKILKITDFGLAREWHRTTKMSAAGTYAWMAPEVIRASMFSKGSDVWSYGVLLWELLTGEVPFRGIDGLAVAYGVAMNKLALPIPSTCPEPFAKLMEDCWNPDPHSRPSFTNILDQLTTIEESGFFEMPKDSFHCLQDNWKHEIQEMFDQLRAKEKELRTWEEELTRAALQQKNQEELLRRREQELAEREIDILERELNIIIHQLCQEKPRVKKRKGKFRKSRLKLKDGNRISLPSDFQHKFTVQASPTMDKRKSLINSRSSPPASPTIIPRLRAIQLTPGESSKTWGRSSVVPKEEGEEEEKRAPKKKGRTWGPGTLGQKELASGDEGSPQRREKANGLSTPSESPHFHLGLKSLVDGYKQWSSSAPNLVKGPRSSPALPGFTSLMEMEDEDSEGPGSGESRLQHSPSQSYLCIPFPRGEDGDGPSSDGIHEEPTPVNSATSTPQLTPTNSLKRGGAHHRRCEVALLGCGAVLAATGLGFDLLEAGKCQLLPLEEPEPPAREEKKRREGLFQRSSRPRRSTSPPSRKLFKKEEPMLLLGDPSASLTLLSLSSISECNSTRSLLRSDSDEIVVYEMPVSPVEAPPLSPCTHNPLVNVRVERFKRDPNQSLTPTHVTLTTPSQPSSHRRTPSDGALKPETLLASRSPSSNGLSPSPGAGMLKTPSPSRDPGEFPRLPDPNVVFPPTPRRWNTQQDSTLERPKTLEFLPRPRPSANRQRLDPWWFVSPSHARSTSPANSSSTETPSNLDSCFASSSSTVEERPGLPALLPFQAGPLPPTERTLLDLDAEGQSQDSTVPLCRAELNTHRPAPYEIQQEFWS
T3 sequence (P40337 whole entry, looked up): as the sequence (P40337 whole entry, looked up) above
T3 sequence (Q5TCX8 whole entry, looked up): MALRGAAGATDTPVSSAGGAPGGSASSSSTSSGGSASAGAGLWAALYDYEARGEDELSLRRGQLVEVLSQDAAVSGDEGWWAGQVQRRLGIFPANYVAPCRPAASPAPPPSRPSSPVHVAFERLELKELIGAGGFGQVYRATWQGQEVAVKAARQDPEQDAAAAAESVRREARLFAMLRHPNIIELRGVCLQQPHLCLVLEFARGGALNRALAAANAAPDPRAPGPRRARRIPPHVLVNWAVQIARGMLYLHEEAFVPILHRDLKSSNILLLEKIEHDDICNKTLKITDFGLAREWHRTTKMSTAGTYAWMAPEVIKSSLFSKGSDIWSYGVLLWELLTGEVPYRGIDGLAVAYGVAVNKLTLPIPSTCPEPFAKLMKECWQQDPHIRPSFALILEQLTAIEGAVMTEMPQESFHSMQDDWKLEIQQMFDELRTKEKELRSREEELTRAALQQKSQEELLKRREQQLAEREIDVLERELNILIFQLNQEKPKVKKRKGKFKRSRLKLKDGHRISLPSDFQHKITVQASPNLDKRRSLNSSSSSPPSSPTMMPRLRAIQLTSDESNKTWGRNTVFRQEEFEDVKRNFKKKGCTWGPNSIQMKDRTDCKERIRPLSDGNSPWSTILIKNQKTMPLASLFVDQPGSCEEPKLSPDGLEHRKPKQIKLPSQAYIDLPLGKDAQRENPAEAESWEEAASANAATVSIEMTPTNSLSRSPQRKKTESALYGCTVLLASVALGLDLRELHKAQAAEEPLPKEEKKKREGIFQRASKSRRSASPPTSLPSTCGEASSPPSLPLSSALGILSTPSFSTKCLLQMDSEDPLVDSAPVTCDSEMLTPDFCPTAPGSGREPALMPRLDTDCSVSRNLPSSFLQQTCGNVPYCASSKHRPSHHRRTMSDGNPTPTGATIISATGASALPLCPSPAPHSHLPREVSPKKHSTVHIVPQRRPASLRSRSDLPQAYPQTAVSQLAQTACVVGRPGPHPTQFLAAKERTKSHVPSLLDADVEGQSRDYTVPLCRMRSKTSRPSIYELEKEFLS

For `CCSCc1ccc2c(c1)c1c3c(c4c5cc(CSCC)ccc5n5c4c1n2[C@H]1C[C@](O)(C(=O)NCCOCCOCCOCC(=O)N[C@H](C(=O)N2C[C@H](O)C[C@H]2C(=O)N[C@@H](C)c2ccc(-c4scnc4C)cc2)C(C)(C)C)[C@]5(C)O1)CNC3=O`, the result (in assay [1]; in [5]; in assay [9]; with MDA-MB-468 [15]; in the assay with MDA-MB-468 [16]) was Active. Moreover, the Activity in assay [2] came out at 100%. Besides, the result in assay [3], in [4], in assay [10], in assay [11], in [12] and in [13] was inactive. For the same compound, the T1/2 in [6] is 4 h. Besides, the DC50 (in general, the midpoint of the concentration-degradation curve) in assay [7] is 50 nM. In assay [8], the Emax (in general, the size of the effect at its maximum, as opposed to the concentration needed) amounted to 63%. In addition, the “growth inhibition (GI)” value with MDA-MB-468 [14] is “Active”. Moreover, in the assay with MCF7, the “growth inhibition (GI)” value was “inactive”.

The values are drawn from ChEMBL document CHEMBL5579886, “Selective Degradation of MLK3 by a Novel CEP1347-VHL-02 PROTAC Compound Limits the Oncogenic Potential of TNBC” (J Med Chem, 2024).
